Reference: ChEMBL document CHEMBL4513216, “Probing the Open Global Health Chemical Diversity Library for Multistage-Active Starting Points for Next-Generation Antimalarials” (ACS Infect Dis, 2020)

Assay: Toxicity liver stage against HepG2, at 10uM
Type: cell-based
Set-up: test concentration 10 uM, cell line HepG2-A16-CD81EGFP
Conditions: human, HepG2-A16-CD81EGFP cells; read-out: INHIBITION
In short: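 Uninfected HepG2-A16-CD81EGFP cells, 3 × 10^3 per well, 1536-well, plated on prespotted compound at 10 μM final, parasite-free screening media added to match infected plates; puromycin 10 μM positive, DMSO 0.5% negative; run in parallel with 48 h PbLuc assay at 37 °C, 5% CO2; viability by CellTiter-Glo luminescence, normalized to controls.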

Structure (SMILES) | cytotoxicity at 10 µM [%]
COc1ccc(S(=O)(=O)N2CCOC(Cn3ccnc3)C2)cc1 (stereo unspecified) | 7.25
CC[C@H]1CN2CC[C@H]1C[C@@H]2CNC(=O)NC1CCCCC1 | 0.91
CC[C@H]1CN(C(=O)C(C)(C)C)CC[C@H]1CC(=O)O | -0.61
CC(=O)c1cc2ncc(C(=O)NC3CCCC3)cc2[nH]1 | -1.98
CC(C)[C@H](NC(=O)NC1CCS(=O)(=O)C1)C(=O)NCc1ccc(Cl)cc1 (stereo partly specified) | 3.09
CCOC(=O)c1sc(NC(=O)c2cc(=O)c(OC)c[nH]2)nc1C | -57.1
COC1CCN(c2ccc(NC(=O)Cn3cccn3)cc2)CC1 | 2.04
CS(=O)(=O)N1CC2(CCN(c3nccs3)CC2)c2ccccc21 | 0.933
Cn1ncc2c1NC(=O)CSC2c1ccccc1Cl (stereo unspecified) | 5.81
Cc1ccc(CS(=O)(=O)N2CC[C@H]3[C@H]2CCN3C)cc1 | -11.6
Cc1nn(C)c2cn(CC(=O)N3CCc4ccccc4C3)nc12 | 8.41
CCN(Cc1c(C)nn(CC)c1C)S(=O)(=O)c1cn(C)nc1C | 7.36
Cc1cc2ccccc2n1CC(=O)NCC(=O)N1CCOCC1 | -7.7
O=C(Cc1ccsc1)N1CCC[C@@H]1Cn1c(=O)oc2ccccc21 | 4.53
O=C(c1ccc(=O)[nH]n1)N1CCNCC1c1ccccc1 (stereo unspecified) | -2.44
CN(C)Cc1ccnc(C2CN(Cc3c(F)cccc3F)CCO2)n1 (stereo unspecified) | -3.14
Cn1cc(CN2CCC(c3[nH]ncc3S(C)(=O)=O)C2)cn1 (stereo unspecified) | -4.55
CN1CCCCC12Cc1ccccc1CN(C(=O)C1CCCC1)C2 (stereo unspecified) | 2.88
CCn1nnnc1-c1cccc(NC(N)=O)c1 | 8.92
CSCC(=O)NC1(c2cccc(Cl)c2)CC1 | -1.54
COCCn1c(C(=O)NC(C(N)=O)C(C)C)cc2ccccc21 (stereo unspecified) | 9.73
COc1ccccc1CCNS(=O)(=O)N1CCOCC1 | 2.52
CCOC(=O)N(C)C1CCN(Cc2cnc3ccccn23)CC1 | 18.1

Structure (SMILES) | cytotoxicity at 10 µM [%]
COCCOCCNC(=O)N1CCN(c2ccccc2C#N)CC1 | 6.39
CC(=O)N(Cc1ncc(C)o1)C1CCN(CCOc2ccccc2)C1 (stereo unspecified) | 7.02
CCn1cc(NC(=O)C2CCN(Cc3nc(C)c(C)o3)CC2)cn1 | 5.3
COc1cccc(S(=O)(=O)CCN2CCN(CCO)CC2)c1 | 0.878
CN(CC(N)=O)C(=O)c1cc(Cl)c(Cl)n1C | 8.56
Cc1nn(CC(=O)N2CCN(Cc3cccnc3)CC2)c(C)c1Cl | 0.612
CCc1cccc(C)c1NC(=O)C1CC(=O)N(Cc2ccccn2)C1 (stereo unspecified) | 1.09
Cc1nc(CC(=O)N2CCN(c3ccc(N(C)C)cc3)CC2)cs1 | 0.236
CC(Oc1ccccc1C(F)(F)F)C(=O)NCCNC(=O)C1CC1 (stereo unspecified) | 6.91
CCn1ccnc1CN1CCN(CCCS(C)(=O)=O)CC1C (stereo unspecified) | -194
Cc1nn(C(C)C)c(C)c1S(=O)(=O)Nc1cccc(F)c1 | -0.335
Cc1cc(NCC(=O)N(C)CC(F)(F)F)c(C(N)=O)cc1F | -2.91
O=C(Nc1cccn(Cc2ccc(F)cc2)c1=O)c1csnn1 | 1.51
COc1cc(C(=O)N(C)C)ccc1NC(=O)c1ccsc1 | -2.53
CC(CCNC(=O)N1CCC1)N(C)C(=O)OC(C)(C)C (stereo unspecified) | -5.61
O=C1C(Sc2nc(=O)ccn2C2CC2)CCN1c1ccccc1F (stereo unspecified) | 1.73
CC(C)=CCN1CCN(C(=O)C2CCS(=O)(=O)C2)CC1 (stereo unspecified) | -90.5
CN(Cc1cccc(C#N)c1)C(=O)C1CC(c2cccc(F)c2)=NO1 (stereo unspecified) | 1.85
OC(COCc1cccs1)Cn1cc(-n2cccc2)cn1 (stereo unspecified) | 0.12
N#Cc1ccc(NC2CCN(CC(F)F)CC2)c(F)c1 | -5.3
CC(C)c1nc(C2CCCN2c2ncc(C(N)=O)cc2Cl)no1 (stereo unspecified) | 13.4
Cc1n[nH]c(C2CN(Cc3csc(C4CCCCC4)n3)CCO2)n1 (stereo unspecified) | 23.8
COCCNC(=O)NCc1cccc(-n2ccnc2)c1 | 16.1

Structure (SMILES) | cytotoxicity at 10 µM [%]
CC(C)(C#N)c1ccccc1CN(CCO)Cc1ccsc1 | 20
Cc1ccc(OCC(C)NC(=O)CN(C)c2ccc(C#N)cn2)cc1 (stereo unspecified) | -6.05
N#CC1(NC(=O)c2ccc(-c3nc(C4CC4)n[nH]3)cc2)CC1 | -10.7
Cc1nc(-c2ccco2)ccc1C(=O)N1CCc2nnc(N)cc2C1 | -7.09
NCC1(c2cccc(C(F)(F)F)c2)CCOCC1 | -11.1
O=C(Nc1nncs1)NC1CCc2ccccc21 (stereo unspecified) | -10
CC[C@@H](C)[C@@H](N)C(=O)Nc1cccc(-c2cnc(N(C)CCO)nc2)c1 | -5.89
O=C(c1ccc(-n2cnnc2)nc1)N1CCCC(O)(CO)CC1 (stereo unspecified) | -0.274
C[C@@H]1CN(c2nc(N)nc3c2CCC3)C[C@]1(C)O | 4.6
CC(C)[C@@H]1CN(C(=O)CCn2ccccc2=O)C[C@H]1NS(C)(=O)=O | 6.2
CCOCc1nc(-c2ccc(F)cc2Cl)n(C2CCN(C)CC2)n1 | 0.0453
COc1ccc(N2CCN(C(=O)Cn3nc(C)c(C)c3C)C(C)C2)cc1 (stereo unspecified) | -4.33
COCCc1noc(-c2cn(CCc3ccccc3)nn2)n1 | -2.56
CSCCC(=O)N1CCC(CCC(=O)NCC2CCCO2)CC1 (stereo unspecified) | 10.7
Cc1cc(N2CCC(N3CCOCC3)C2)n2nc(C)c(C)c2n1 (stereo unspecified) | 3.9
O=S(=O)(Cc1ccccc1CN1CC[C@H](CO)[C@H](O)C1)c1ccccc1 | -18.2
N[C@@H]1c2ccccc2C2(CCN(C(=O)c3cncc(Cl)c3)CC2)[C@H]1O | -2.78
Cc1ccc(CN(C)C(C(=O)O)c2ccc3c(c2)OCO3)o1 (stereo unspecified) | 6.35
C[C@@H]1CN(C(=O)c2cc(Cn3ccc4ccccc43)[nH]n2)C[C@H](C)O1 | -12.2
CSc1cccc(CN2CCn3nc(CNC(C)=O)cc3C2)c1 | -1.03
CCc1nnc(N[C@H](C)c2cccc(OC)c2)o1 | 1.35
CCOCCn1nc(C2CCNCC2)n(Cc2ccccc2)c1=O | 4.08
C[C@@H]1CN(CCC(=O)N(C)Cc2ccccc2)C[C@@]1(O)C1CCC1 | -6.95

Structure (SMILES) | cytotoxicity at 10 µM [%]
Cc1cc(C(=O)N2CCCC(c3nccn3Cc3ccncc3)C2)no1 (stereo unspecified) | 0.471
Nc1nc2c(c(=O)[nH]1)CCN(C(=O)c1ccccc1N1CCCC1)C2 | 1.79
CSCC(=O)N1CCC(c2nccn2Cc2cscn2)CC1 | -6.6
CC(=O)c1ccc(C(=O)N2CCC(c3cc(O)nc(C)n3)CC2)s1 | 1.3
Cc1ccccc1N1CCN(C(=O)CCc2nncn2C)C(C)C1 (stereo unspecified) | 3.34
Cn1ncc(N2CCC(CNC(=O)[C@@H](N)C3CCCCC3)CC2)cc1=O | 12.7
CCc1cnc(C)nc1NCCN1CCC(O)CC1 | 1.78
Cc1cccc(-n2c(C)cc(=O)[nH]c2=O)c1C | -2
CC1CCN(C(=O)c2cccc(CN3CCOCC3)c2)CC1 | 8.07
CCCc1cncnc1N1CCC(NCCc2nc(O)cc(O)n2)CC1 | 5.99
CSc1ncc(C(=O)N2C[C@@H](NC(C)=O)[C@H](c3ccc(C)cc3)C2)cn1 | -0.645
COCCN(C)CCN1CC2(CCN(C3CCCOC3)CC2)OC1=O (stereo unspecified) | -11
CN1CC(c2ccccc2)CC12CCN(C(=O)c1cncc(Cl)c1)CC2 (stereo unspecified) | -12.6
Cc1[nH]ccc1C(=O)N1CCC(c2nnc(Cn3ccnc3)n2C)CC1 | -9.61
CCn1cc(CNC2CC(=O)N(CCc3cccc(Cl)c3)C2)cn1 (stereo unspecified) | -8.54
Cc1nn(CC(=O)n2cccn2)c(C)c1I | -11.5
Cc1ccc(C(C)N(C)Cc2nc3c(cnn3C)c(=O)[nH]2)c(C)c1 (stereo unspecified) | -12.4
c1ccc(OCC2CC2)c(CNC2CCc3ncnn3C2)c1 (stereo unspecified) | -6.72
Cc1nc(C)n(C2CCCN(C(=O)c3cn4c(C)cccc4n3)C2)n1 (stereo unspecified) | -7.72
CC(C)(C)c1noc(CN2CCN(C(=O)c3cccs3)CC2)n1 | -5.82
Cc1nc(C)c(C(=O)NCCNC(=O)Cc2ccccc2)s1 | -7.89
Cc1nn(-c2ccccc2)c(C)c1CNC1CCc2ncnn2C1 (stereo unspecified) | 2.87
Cc1cc(C)n(CC2CN(Cc3nnsc3Cl)CCO2)n1 (stereo unspecified) | 1.46

Structure (SMILES) | cytotoxicity at 10 µM [%]
CC(C(=O)NCCOc1ccc2c(c1)OCO2)n1cncn1 (stereo unspecified) | -4.33
CC(=O)Nc1nc(C(=O)N2CCCC2c2ccccc2C)cs1 (stereo unspecified) | -2.27
Cn1ncc(NCc2cc(F)cc(F)c2)c(Cl)c1=O | 6.69
O=C(CNCCn1cccn1)NCC1(c2ccccc2)CC1 | 3.15
Cn1ncc2c1CCCC2NCc1ccc(Cl)s1 (stereo unspecified) | 7.6
CC(O)CN(CC(=O)NC(=O)NCC(F)(F)F)c1ccccc1 (stereo unspecified) | 1.15
Cc1nnc(N2CCC(CS(N)(=O)=O)CC2)c(C#N)c1C | 2.12
COCc1cccc(NS(=O)(=O)c2cc(C(=O)O)cs2)c1 | -4.69
c1nc(N2CCOCC2)sc1-c1cncn1CCCN1CCCCC1 | 0.682
N#Cc1cccc(N2CCCC3(C2)CN(c2ncc(F)cn2)CCO3)n1 (stereo unspecified) | 22.3
Cc1cccc(Cn2c3c(ccc2=O)CCN(Cc2ccoc2)CC3)n1 | -11.5
O=c1ccc2c(n1CCN1CCCC1)CCN(Cc1ccoc1)CC2 | -8.97
Cn1cc(N2C(=O)CC[C@@H]3[C@H]2CCN3CC2CCOCC2)cn1 | 7.86
CNCc1nc(-c2ccc3c(c2)OCO3)c[nH]1 | 3.44
CNC(=O)[C@@H]1CCO[C@@H]2CCN(CCc3ccccc3)C[C@H]21 | 2.55
CC(C)N(C)Cc1cnc2n1CCN(CCc1ccccc1)C2 | -4.58
c1cc2nc(C3CCN(CC4CC4)CC3)nn2cc1N1CCCC1 | -8.13
Cc1nc[nH]c1CN1C[C@H]2CC[C@@H](C1)N(C(=O)CCc1cccnc1)C2 | -14.2
CN1CCCCc2c1nc1c(c2N)CCC1 | 8.45
